# Measurements from ChEMBL document CHEMBL4689842, “EUbOPEN Chemogenomics Library wave 1” (2021).
# How the values were obtained:
# Format in all cases: toxicity, cell-based
# Fibroblast = assay: Incucyte cell viability with human fibroblast; settings: 10 µM, compound concentration 10 uM; note: filed as whole numbers so only -1 and 0 and 1 occur
# HEK-293T = assay: Incucyte cell viability with HEK293T; settings: human, 10 µM, compound concentration 10 uM; note: filed as whole numbers so only -1 and 0 and 1 occur
# U2OS = assay: Multiplex assay against U2OS; settings: human
# How it was run: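 At seeding, live cells were stained with Hoechst33342, BioTracker Green Microtubule Cytoskeleton Dye, MitoTracker Red and Annexin V Alexa Fluor 680. After compound addition they were imaged on a CQ1 microscope at 37°C and 5% CO2, and CellPathfinder machine-learning gating sorted them into Hoechst high-intensity objects or normal cells, with normal cells further split into healthy, pyknosed or fragmented nuclei and pyknosed cells into mitotic or apoptotic. Tubulin, mitochondrial-mass and membrane-permeability phenotypes are given as per cents of cells with healthy nuclei.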
# [1] = 0 h, replicate number 1, timepoint 0 hours
# [2] = 18 h, replicate number 1, timepoint 18 hours
# [3] = 24 h, replicate number 1, timepoint 24 hours
# [4] = 12 h, 1 µM, compound concentration 1 uM, replicate 1
# [5] = 12 h, 1 µM, compound concentration 1 uM, replicate 2
# [6] = 12 h, 10 µM, compound concentration 10 uM, replicate 1
# [7] = 12 h, 10 µM, compound concentration 10 uM, replicate 2
# [8] = 24 h, 1 µM, compound concentration 1 uM, replicate 1
# [9] = 24 h, 1 µM, compound concentration 1 uM, replicate 2
structure (smiles),measurement,setting,value
CN1C(=O)[C@@H](NC(=O)c2cc3ccccc3[nH]2)N=C(c2ccccc2)c2ccccc21 [DEVAZEPIDE],Growth Rate,Fibroblast; [1],0
same,Growth Rate,Fibroblast; [2],1
same,Growth Rate,Fibroblast; [3],1
same,Growth Rate,HEK-293T; [1],0
same,Growth Rate,"HEK-293T; 6 h, replicate number 2, timepoint 6 hours",1
same,Growth Rate,"HEK-293T; 12 h, replicate number 1, timepoint 12 hours",1
same,Growth Rate,"HEK-293T; 12 h, replicate number 2, timepoint 12 hours",0
same,Growth Rate,HEK-293T; [2],0
same,Growth Rate,HEK-293T; [3],0
same,Population Fragmented Nuclei (%),U2OS; [4],12%
same,Population Healthy Nuclei (%),U2OS; [4],76%
same,Population Hoechst High Intensity Objects (%),U2OS; [4],7%
same,Population Membrane Permeable-Phenotype (%),U2OS; [4],3%
same,Population Mitochondria Different-Phenotype (%),U2OS; [4],17%
same,Population Normal (%),U2OS; [4],92%
same,Population Pyknosed Nuclei (%),U2OS; [4],11%
same,Population Tubulin-Different-Phenotype (%),U2OS; [4],21%
same,Total Cell Count,U2OS; [4],144
same,Population Apoptotic (%),U2OS; [5],33%
same,Population Fragmented Nuclei (%),U2OS; [5],4%
same,Population Healthy Nuclei (%),U2OS; [5],85%
same,Population Hoechst High Intensity Objects (%),U2OS; [5],5%
same,Population Membrane Permeable-Phenotype (%),U2OS; [5],9%
same,Population Mitochondria Different-Phenotype (%),U2OS; [5],23%
same,Population Mitotic Cells (%),U2OS; [5],66%
same,Population Normal (%),U2OS; [5],94%
same,Population Pyknosed Nuclei (%),U2OS; [5],9%
same,Population Tubulin-Different-Phenotype (%),U2OS; [5],10%
same,Total Cell Count,U2OS; [5],68
same,Population Apoptotic (%),U2OS; [6],52%
same,Population Fragmented Nuclei (%),U2OS; [6],11%
same,Population Healthy Nuclei (%),U2OS; [6],72%
same,Population Hoechst High Intensity Objects (%),U2OS; [6],6%
same,Population Membrane Permeable-Phenotype (%),U2OS; [6],21%
same,Population Mitochondria Different-Phenotype (%),U2OS; [6],45%
same,Population Mitotic Cells (%),U2OS; [6],47%
same,Population Normal (%),U2OS; [6],93%
same,Population Pyknosed Nuclei (%),U2OS; [6],15%
same,Population Tubulin-Different-Phenotype (%),U2OS; [6],70%
same,Total Cell Count,U2OS; [6],117
same,Population Apoptotic (%),U2OS; [7],33%
same,Population Fragmented Nuclei (%),U2OS; [7],20%
same,Population Healthy Nuclei (%),U2OS; [7],75%
same,Population Hoechst High Intensity Objects (%),U2OS; [7],7%
same,Population Membrane Permeable-Phenotype (%),U2OS; [7],37%
same,Population Mitochondria Different-Phenotype (%),U2OS; [7],48%
same,Population Mitotic Cells (%),U2OS; [7],66%
same,Population Normal (%),U2OS; [7],92%
same,Population Pyknosed Nuclei (%),U2OS; [7],5%
same,Population Tubulin-Different-Phenotype (%),U2OS; [7],66%
same,Total Cell Count,U2OS; [7],65
same,Population Apoptotic (%),U2OS; [8],31%
same,Population Fragmented Nuclei (%),U2OS; [8],10%
same,Population Healthy Nuclei (%),U2OS; [8],76%
same,Population Hoechst High Intensity Objects (%),U2OS; [8],5%
same,Population Membrane Permeable-Phenotype (%),U2OS; [8],1%
same,Population Mitochondria Different-Phenotype (%),U2OS; [8],14%
same,Population Mitotic Cells (%),U2OS; [8],68%
same,Population Normal (%),U2OS; [8],94%
same,Population Pyknosed Nuclei (%),U2OS; [8],13%
same,Population Tubulin-Different-Phenotype (%),U2OS; [8],12%
same,Total Cell Count,U2OS; [8],173
same,Population Apoptotic (%),U2OS; [9],37%
same,Population Fragmented Nuclei (%),U2OS; [9],7%
same,Population Healthy Nuclei (%),U2OS; [9],82%
same,Population Hoechst High Intensity Objects (%),U2OS; [9],1%
same,Population Membrane Permeable-Phenotype (%),U2OS; [9],3%
same,Population Mitochondria Different-Phenotype (%),U2OS; [9],10%
same,Population Mitotic Cells (%),U2OS; [9],62%
same,Population Normal (%),U2OS; [9],98%
same,Population Pyknosed Nuclei (%),U2OS; [9],10%
same,Population Tubulin-Different-Phenotype (%),U2OS; [9],6%
